Assay outcomes (PubChem)
In the library only some 2.6% were active in any assay of this set; here they are far more common.
PRMT1 inh: inhibitors of human PRMT1 | Q99873 | recombinant PRMT1, activity-based probe fluorescence polarization | inhibition, % at 2.79 µM | actives 1.3% (n = 370,000) | AID 652257;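 active = inhibition above about 21% made by adding two undisclosed values, limit read from the data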
GSTO1 counter: counter-screen for RBBP9 inhibitors: inhibitors of human GSTO1. P78417. recombinant GSTO1, activity-based probe fluorescence polarization. inhibition, % at 5.96 µM. actives 1.1% (n = 300,000);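 active = inhibition above the campaign mean inhibition plus 3 SD, cut at about 35% in these data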;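 note: 0% = GSTO1-1 with DMSO and 100% = wells lacking GSTO1-1 enzyme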
Target sequence (P78417 whole entry, looked up): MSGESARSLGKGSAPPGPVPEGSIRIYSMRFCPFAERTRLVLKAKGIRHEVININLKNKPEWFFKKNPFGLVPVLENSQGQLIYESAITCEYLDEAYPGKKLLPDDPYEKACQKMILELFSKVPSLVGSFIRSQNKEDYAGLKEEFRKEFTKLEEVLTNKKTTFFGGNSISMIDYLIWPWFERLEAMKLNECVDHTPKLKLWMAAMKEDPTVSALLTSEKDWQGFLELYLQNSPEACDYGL
PAD4 inh: inhibitors of human PAD4 | recombinant PAD4, RCA probe fluorescence polarization | inhibition, % at 6.36 µM | actives 0.41% (n = 330,000) | AID 485272;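 active = percent inhibition above a cutoff equal to the mean of all tested compounds plus 3 SD, cut at about 15% in these data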;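 note: 0% = PAD4 with RCA probe and DMSO and 100% = probe without PAD4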
Apaf1 inhib: blocks human Apaf-1 apoptosome activity | inhibition, % at 20 µM | AID 489030 | O14727 | reconstituted apoptosome caspase-3 activity, DEVD-Rh110 fluorescence | actives 0.71% (n = 330,000); active = inhibition of at least 40% at 20 µM;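 note: plate controls were DMSO wells for no effect and DEVD-CHO caspase inhibitor wells for full effect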
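System – cell-free apoptosome with Apaf-1, procaspase-3 and caspase-9 · Buffer or medium – pH 7.5 Hepes buffer with CHAPS, BSA, DTT · Also added – cytochrome c with DEVD-Rh110 · Times – 30 min compound preincubation, 50 min activation, room temperature · Technique – Rh110 fluorescence intensity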
TDP2 inh: TDP2 (human) inhibition, absorbance primary screen; recombinant TDP2, T5PNP hydrolysis, p-nitrophenol absorbance 415 nm; inhibition, % at 12.8 µM; actives 0.34% (n = 370,000); AID 720702;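 active = inhibition above the mean of all tested compounds plus 3 SD, set per campaign, cut at about 25% in these data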;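 note: 0% = DMSO with enzyme and 100% = buffer with substrate but no TDP2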
Target sequence (O95551 whole entry, looked up): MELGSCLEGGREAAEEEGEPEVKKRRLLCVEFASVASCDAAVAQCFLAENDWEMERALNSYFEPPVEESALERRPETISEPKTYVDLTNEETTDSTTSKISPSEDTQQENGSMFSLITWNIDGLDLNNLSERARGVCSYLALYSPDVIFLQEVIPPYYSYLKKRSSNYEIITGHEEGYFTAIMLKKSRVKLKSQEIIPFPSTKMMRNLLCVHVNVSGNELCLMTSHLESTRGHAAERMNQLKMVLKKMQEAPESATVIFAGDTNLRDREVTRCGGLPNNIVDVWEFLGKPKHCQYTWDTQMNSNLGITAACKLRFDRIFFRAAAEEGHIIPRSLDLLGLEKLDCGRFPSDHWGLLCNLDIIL
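Assay system: recombinant human TDP2 / Reagent: T5PNP substrate at 5 mM, a TopII-DNA adduct mimic / Measured by: epi absorbance from released p-nitrophenol / Evaluation: % inhibition relative to enzyme-containing and enzyme-free wells / Control set: enzyme-free and DMSO wells / Replicates: each compound tested once, singlicate / Schedule: enzyme reaction with compound for 2 h at 37 °C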
GSTO1 inh conf: GSTO1 (human) inhibition, confirmation | shares compounds with GSTO1 counter | recombinant GSTO1, probe fluorescence polarization | inhibition, % at 5.96 µM | actives 54% (n = 2,400) | AID 2176;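 active = inhibition above the primary screen's cutoff, its mean inhibition plus 3 SD, cut at about 35% in these data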;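 note: loss of polarization as inhibitors block binding of rhodamine sulfonate ester activity probe; 0% = GSTO1 with DMSO and 100% = wells lacking GSTO1 enzyme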
GSTO1 ABPP inh: GSTO1 (human) inhibition by gel ABPP. shares compounds with GSTO1 counter. recombinant GSTO1, gel ABPP SE-Rh probe fluorescence. inhibition, % at 1 µM. actives 30% (n = 130);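 active = inhibition of the enzyme GSTO1 above about 75%, limit read from the data; inactive = inhibition below that limit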
* = called active by the depositor; · = no result shown.

SMILES	PRMT1 inh	GSTO1 counter	PAD4 inh	Apaf1 inhib	TDP2 inh	GSTO1 inh conf	others
COc1cccc(N2C(=O)CC(N3CCN(S(=O)(=O)c4ccccc4[N+](=O)[O-])CC3)C2=O)c1 (stereo unspecified)	-3	·	·	·	1	·
CCCCCCNC(=O)C1CSCCS(=O)(=O)N1Cc1ccccc1 (stereo unspecified)	-4	·	·	·	8	·
COc1ccc(-n2nc3c(c2NC(=O)C(C)Cl)CSC3)cc1 (stereo unspecified)	4	2	0	7	-16	·
COC(=O)CCC(=O)OC1(C)C(=O)C2=CN(C(CO)CO)C(c3ccc(OC)cc3)=CC2=C(Br)C1=O (stereo unspecified)	6	49*	-2	81*	18	51*
COc1ccc(Br)cc1-c1nc(CCl)cs1	0	72*	2	9	-4	97*	GSTO1 ABPP inh=53
COc1ccc(S(=O)(=O)Nc2c(O)ccc3ccccc23)cc1OC	11	45*	-17	11	21	8
Cc1ccc(-n2c(Cc3cccs3)nnc2SCc2ccc([N+](=O)[O-])cc2)cc1	2	·	·	·	-4	·
COc1ccc2c(c1)CCN(C(=O)CCl)C2C1C(=O)CCCC1=O (stereo unspecified)	4	40*	1	-8	0	81*	GSTO1 ABPP inh=35
COc1cc(/C=C2/SC(=S)N(Cc3ccccc3)C2=O)cc(Cl)c1O	-1	-229	-149	·	13	·
Cc1[nH]c(=O)[nH]c(=O)c1S(=O)(=O)Nc1ccc(Br)cc1F	-1	·	·	-1	-12	·
CCOc1ccc(-n2c(C)cc(C(=O)CCl)c2C)cc1	-1	94*	-1	2	8	100*
Cc1ccc(C)c(NC(=O)CSc2nnc(-c3n[nH]c4ccccc34)o2)c1	0	39*	-4	11	-2	29
CCOc1cccc(C=Nc2cc(C)cc(C)c2O)c1O	11	45*	-5	12	-5	-1
CC(NCc1ccco1)C(=O)N1CCN(c2cccc(C(F)(F)F)c2)CC1 (stereo unspecified)	-3	·	·	·	3	·
CN1C(C(=O)Nc2ccc(OC(F)(F)F)cc2)=CC(c2ccc3c(c2)OCO3)=NS1(=O)=O	3	5	-4	-6	15	·
O=C(CCl)N(Cc1cc(=O)[nH]c2ccccc12)c1ccccc1	10	85*	0	10	6	92*	GSTO1 ABPP inh=54
CCC(NC(C)C)C(O)c1ccc(O)c(O)c1 (stereo unspecified)	3	50*	-3	-1	1	2
CC(=O)Nc1ccc(NC2=CC(=O)c3ccccc3C2=O)cc1	-3	39*	-9	32	-12	8
CCCNC(=O)C1(C)CCN1C(=O)c1ccc(C(C)(C)C)cc1 (stereo unspecified)	-1	·	·	·	4	·
CC(/C=N/NC(=O)CSc1nnc(SCc2ccc(C)cc2)s1)=C\c1ccco1	1	·	·	·	1	·
COC(=O)c1cccc(N2C(=O)C(Cl)=C(N3CCOCC3)C2=O)c1	13	8	-8	14	0	·
Cn1c(NC(=O)c2ccc(Cl)cc2)cc(=O)n(C)c1=O	-4	-3	1	6	6	·
CC1COc2ccccc2N1S(=O)(=O)c1cc(Cl)ccc1Cl (stereo unspecified)	-1	6	2	11	4	·
Cc1cccc(NC(=O)Nc2ccccc2C(=O)N2CCCC2)c1	-1	·	·	·	7	·
Cc1cc(C)cc(-n2c(C)cc(C(=O)CSc3nnnn3C)c2C)c1	-3	49*	-8	10	8	43*
SMILES	PRMT1 inh	GSTO1 counter	PAD4 inh	Apaf1 inhib	TDP2 inh	GSTO1 inh conf	others
O=c1c(CO)cc(CO)cc(CO)c1O	-1	13	4	-17	-3	·
Cc1cccc(Nc2nc(N)c([N+](=O)[O-])c(NCCO)n2)c1	4	-8	0	-6	-7	·
CC(C)(O)CC[C@@H](O)[C@](C)(O)[C@H]1CC[C@@]2(O)C3=CC(=O)[C@@H]4C[C@@H](O)[C@@H](O)C[C@]4(C)[C@H]3CC[C@]12C	-1	39*	-1	-1	-3	7
Cc1ccc(S(=O)(=O)N2CCCCC2)cc1NS(=O)(=O)c1cccc(C(=O)O)c1	2	39*	2	8	5	32
Cc1ccc[n+](CC(=O)Nc2ccc([N+](=O)[O-])cc2)c1	0	91*	4	-7	-9	95*
O=Nc1ccc(O)c2ncccc12	4	69*	-10	35	-19	14
CCOC(=O)Cn1c(=O)oc2cc(S(=O)(=O)Nc3ccc(N(CC)CC)cc3C)ccc21	9	68*	-1	6	-6	62*
CC1=C(C(=O)OCc2ccccc2)C(c2ccccc2OS(=O)(=O)c2ccccc2[N+](=O)[O-])NC(=O)N1CCCC(=O)O (stereo unspecified)	1	58*	1	24	14	63*
CCCCN1C(=N)N([C@@H](C)CN2CCC[C@H]2CN2C(N)=NC[C@H]2CC(C)C)C[C@H]1Cc1ccccc1	-1	·	4	18	-17	·
Cc1cccc(C)c1N1C(=O)c2ccccc2NC(=O)C1C(=O)NCCOc1ccccc1 (stereo unspecified)	-3	·	·	·	-3	·
Nc1ncnc2c1ncn2[C@@H]1O[C@H](CNC(=O)[C@H]2CCC(=O)N2)[C@@H](O)[C@H]1O	8	·	2	16	3	·
Oc1ccc(C2CNCc3sccc32)cc1O (stereo unspecified)	46*	49*	4	1	3	7
CCn1c(COc2ccc(C)cc2)nnc1SCC(=O)c1ccc(-c2ccccc2)cc1	0	·	·	·	-2	·
COCCCNC(=O)C[C@H]1C[C@@]2(C(=O)OC)C(=C[C@H](COCc3ccccc3)O[C@@H]2C)N(Cc2cccc3ccccc23)C1=O	-3	·	·	·	-6	·
CS(=O)c1ccccc1O (stereo unspecified)	-1	2	2	-7	-3	·
COc1ccc(-n2nc3c(c2NC(=O)CCl)CSC3)cc1	7	88*	-2	12	-1	92*
O=C(CN1C(=O)c2ccccc2C1=O)c1ccccc1	-1	10	-7	1	2	·
CN1C[C@]2(C=C3CCCCC3n3c(=O)n(-c4ccccc4)c(=O)n32)N(C(=O)OCc2ccccc2)C1=NC(=O)c1ccccc1 (stereo partly specified)	3	·	·	·	4	·
N#Cc1ccc2c(c1)nnn2-c1ccccc1	-3	-5	-6	-3	2	·
Clc1ncccc1-c1nnn(-c2ccccc2)n1	-4	58*	-3	2	-4	4
O=C(CN1C(=O)NC2(CCCCC2)C1=O)Nc1cccc(Cl)c1Cl	0	·	-7	-12	9	·
C=CCNC(=S)NNC(=O)c1cc(O)ccc1O	3	62*	-3	9	10	7
CCC(Sc1nc(-c2cccc(OC)c2)c(C#N)c(=O)[nH]1)C(=O)Nc1nnc(C(C)C)s1 (stereo unspecified)	4	50*	1	11	-6	62*
